Test results reported in PubChem BioAssay AID1046 (PCMD, 2008).
The whole screen tested about 220,000 compounds, of which about 560 (0.25%) were called active. The sample as a whole holds a higher share of actives than the screen did. Unmarked numbers belong to inactive results.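 Rule for the calls: active = inhibition at or above 40%; inactive = inhibition below 40%.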

target: Prothrombin (Homo sapiens) (UniProt P00734); assay: blockers of thrombin peptide substrate cleavage – biochemical, 1536-well, fluorogenic AMC substrate, counter-screen for coagulation protease inhibitor project, primary screen (AID 1046); details: alpha-thrombin, Boc-VPR-AMC fluorogenic substrate cleavage; at 5 µM; hits give high values;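 note: 0% = enzyme with no compound and 100% = wells without enzyme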
How it was run: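 Test system: human alpha-thrombin protein / Dosing: one concentration per compound, 5 µM, with 0.2% DMSO / Medium: pH 7.5 Tris-saline with Tween 20 / Benchmarks: no-compound enzyme wells and no-enzyme blanks / Read-out basis: percent inhibition of thrombin substrate cleavage / Timing: reaction at room temperature / Measured by: fluorescence, ex 355 nm, em 460 nm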

| SMILES | inhibition |
| --- | --- |
| CCC(=O)NCc1cc(-c2nn(C)c(=O)c3ccccc23)ccc1OC | 2.19% |
| ClC1(Cl)CC1CSc1ncn[nH]1 (configuration not stated) | 102% (active) |
| O=C(CSc1nc2c(cnn2-c2ccc(F)cc2)c(=O)[nH]1)N1CCCCCC1 | 40.9% (active) |
| CC(C)(C)C1CCC(OC(=O)CCC(=O)Nc2ccccc2)CC1 (configuration not stated) | -0.51% |
| COC(=O)c1nc(NC(=O)c2ccccc2)n[nH]1 | 98.4% (active) |
| Cc1ccc(C)c(NC(=S)NCC(c2cccnc2)N2CCOCC2)c1 (configuration not stated) | -3.59% |
| Cc1cc(C)n2nc(C(=O)N(C)C(c3ccccc3)c3ccccc3)nc2n1 | -10.8% |
| CCOC(=O)CSC1=N/C(=C/c2ccc(-n3cncn3)cc2)C(=O)N1C(C)=O | 86.8% (active) |
| O=C(c1cccc([N+](=O)[O-])c1)N1CCN(C(=O)c2ccco2)CC1 | -2.02% |
| O=C(Nc1nsc(-c2ccccc2)n1)c1ccncc1 | 3.88% |
| CC(=O)NC(NC(=S)Nc1c(C)n(C)n(-c2ccccc2)c1=O)C(Cl)(Cl)Cl (configuration not stated) | -5.85% |
| CCCCNS(=O)(=O)c1ccc2nc(SCC(=O)Nc3cc(C)cc(C)c3)[nH]c2c1 | -6.37% |
| O=C(c1[nH]ncc1-c1ccc(Cl)cc1)C1CO1 (configuration not stated) | -4.22% |
| COc1cc(NC(=O)c2ccc(CNc3c(N4CCCC4)c(=O)c3=O)cc2)cc(OC)c1OC | 3.4% |
| CCc1nnc(NC(=O)CCN(c2ccc(C)cc2)S(=O)(=O)c2ccccc2)s1 | 47.5% (active) |
| C=C(C)COc1ccc(-c2nc(N)ncc2-c2ccccc2OC)c(O)c1 | -2.7% |
| CC(C)N1C(=O)N(c2ccccc2)C(C)(O)CC1(C)C (configuration not stated) | -4.92% |
| Cc1ccc(C)n1NC(=O)c1ccc([N+](=O)[O-])cc1 | -0.02% |
| Cc1ccc(SCc2c(C(=O)N/N=C/C3CC=CCC3)nnn2-c2nonc2N)cc1 (configuration not stated) | -0.65% |
| CCOc1nc(NCCN2CCOCC2)nc(Nc2ccc(C)cc2)n1 | 63.7% (active) |
| COC(=O)c1ccc(-c2noc(CN(Cc3ccccn3)CC3CCCO3)n2)cc1 (configuration not stated) | 21.1% |
| C=CCC(Nc1ccccc1)c1cccc(OC)c1OC (configuration not stated) | -13% |
| O=C(c1ccccc1Cl)N(Cc1ccccc1F)N1C(=O)CCCC1=O | -0.77% |
| CC(C)S(=O)(=O)c1csc(NC(=O)Nc2ccc(Cl)cc2)c1Cl | 3.02% |
| Cc1cccc(NC(=S)Nc2ccc(Cl)c(Cl)c2)c1 | 0.05% |

| SMILES | inhibition |
| --- | --- |
| CC1CN(CCOc2ccccc2[N+](=O)[O-])CC(C)O1 (configuration not stated) | 1.06% |
| Cc1cccc(NC(=S)NC23CN4CN(CN(C4)C2)C3)c1 | 53.8% (active) |
| Cc1cccc(NC(=S)Nc2ccc(Br)cc2)c1 | 3.41% |
| Cc1ccc(S(=O)(=O)/N=C(/NC(=S)Nc2c(C)n(C)n(-c3ccccc3)c2=O)c2ccccc2)cc1 | 3.47% |
| c1ccc(-c2nc(NCc3ccco3)c3ccccc3n2)cc1 | 3.14% |
| Cc1ccc(C)c2[nH]c(=O)c(CN(Cc3cccnc3)C(=S)NCc3ccco3)cc12 | -27% |
| Cn1cc(CN2CCCCC2c2ccccn2)c(-c2ccc3c(c2)OCCO3)n1 (configuration not stated) | -14.8% |
| O=C(Nn1cnc2ccccc2c1=O)c1ccc([N+](=O)[O-])cc1Cl | 6.94% |
| CC(=O)C1=C(O)C(=O)N(c2cccnc2)C1c1ccc([N+](=O)[O-])cc1 (configuration not stated) | 2.53% |
| CCN(CC)C(=O)CC1(c2ccccc2OC)CCOC(C(C)C)C1 (configuration not stated) | -1.89% |
| COC(=O)c1nc(NC(=O)c2ccc(C(C)(C)C)cc2)n[nH]1 | 58.9% (active) |
| CCCCNC(=O)CSc1nc2ccc(NC(=O)CSc3nnc(N)s3)cc2s1 | -6.44% |
| O=C(c1ccc(N2CCOCC2)c([N+](=O)[O-])c1)N1CCN(S(=O)(=O)c2cccs2)CC1 | -1.14% |
| Cc1c(-c2ccccc2)n[nH]c1C(=O)N=Nc1c(O)[nH]c2ccccc12 | -11.5% |
| CCN1CC(CN(C)Cc2nc(-c3ccc(Cl)cc3)no2)CC1=O (configuration not stated) | -8.96% |
| CCCC(O)(CCC)C(=O)NN(C(=O)CCl)c1cccc(C)c1 | -0.4% |
| Cc1ccc(NNC(=O)c2cccs2)cc1Cl | 0.15% |
| Cc1ccc(C)c(NC(=O)C2CCCN2C(=O)OC(C)(C)C)c1 (configuration not stated) | 1.35% |
| Cc1nc(Cl)c2oc3ccccc3c2n1 | 104% (active) |
| Cc1nc(SCc2ccc(F)cc2)c([N+](=O)[O-])[nH]1 | -2.86% |
| Cn1sc(NC(=O)c2ccccc2)nc1=O | 3.97% |
| Cn1c(=O)c(=O)n(C)c2cc(S(=O)(=O)NCCN3CCN(c4ccccc4F)CC3)ccc21 | -4.5% |
| CCc1ccccc1NC(=O)CN(C)S(=O)(=O)c1ccc2c(c1)c(=O)n(C)c(=O)n2C | -7.84% |
| COc1ccc(NC(=O)C2=C(C)NC(=O)NC2c2ccccc2[N+](=O)[O-])cc1 (configuration not stated) | -0.08% |
| O=C(Cn1c2[n+](c3ccc(C(F)(F)F)cc31)CCCCC2)Nc1c(F)cccc1F | -11.3% |

| SMILES | inhibition |
| --- | --- |
| CC1CN(S(=O)(=O)c2ccc(C(=O)NN3CCN(C)CC3)cc2)CC(C)O1 (configuration not stated) | -9.4% |
| O=C(O)C(F)(F)C(NCc1ccccc1)c1ccccc1 (configuration not stated) | 5.86% |
| CCCC/C(C)=N/NC(=O)NC1CCCCC1 | -6.13% |
| COCC1CCCN(Cc2cn[nH]c2-c2cc3ccccc3o2)C1 (configuration not stated) | -10.5% |
| CCC(C(=O)Nc1ccc(C(C)C)cc1)c1ccccc1 (configuration not stated) | -7.56% |
| O=C1N(c2ccccc2)C(=Nc2ccccc2)SC12CC2 | -5.96% |
| Cc1noc(C)c1S(=O)(=O)N1CCCC(C(=O)Nc2nccs2)C1 (configuration not stated) | -1.5% |
| CN(c1ccc(OCC(=O)OCC(=O)Nc2cccc([N+](=O)[O-])c2)cc1)S(=O)(=O)c1ccc(F)cc1 | 2.69% |
| Cc1cc(C(=O)COc2ccccc2[N+](=O)[O-])c(C)n1-c1cccc(S(=O)(=O)N2CCOCC2)c1 | 5.89% |
| CCSc1nc(C)nc2c1oc1ccccc12 | 4.11% |
| CC1CC(=O)Nc2ccccc2N1S(=O)(=O)c1cccs1 (configuration not stated) | -3.5% |
| O=C1/C(=C\c2cccnc2)CN(Cc2ccccc2)C/C1=C\c1cccnc1 | 10.5% |
| COc1cccc(NC(=O)C2CCCN2C(=O)OCc2ccccc2)c1 (configuration not stated) | -12.3% |
| CC1(C)Cc2cccc(OCC(=O)N3CCN(c4ccc([N+](=O)[O-])cc4)CC3)c2O1 | -1.43% |
| CCOC(=O)C1(CCOC)CCN(Cc2ccc(C(=O)OC)cc2)CC1 | -3.33% |
| CC(=O)N/C(=C\c1ccc(F)cc1)C(=O)NC(Cc1ccccc1)C(=O)O (configuration not stated) | -5.05% |
| O=C(Nc1ccc(F)cc1)c1cc2c(s1)CCCC2 | -1.36% |
| COCCNC(=O)Cn1cc(C(=O)c2cccs2)c2ccccc21 | 0.65% |
| Nc1nc(NCCCN2CCOCC2)nc(Nc2ccccc2)c1[N+](=O)[O-] | -6.41% |
| CSCC[C@H](NC(=O)NC1CCCC1)C(=O)O | -3.12% |
| COc1ccccc1C(=O)n1nc(-c2ccccc2)nc1N | 19.2% |
| COC(=O)c1nc(NC(=O)c2ccc(F)cc2)n[nH]1 | 94.8% (active) |
| CCN(CC)CCC(c1ccc2c(c1)OCO2)c1c(OC)cc(OC)c2c(-c3ccccc3)cc(=O)oc12 (configuration not stated) | -12.8% |
| OCCC#Cc1ccc(CN2CCN(Cc3ccsc3)C(CCO)C2)cc1 (configuration not stated) | -1.75% |
| O=C(Cn1cc(C(=O)c2cccs2)c2ccccc21)NCc1cccs1 | -2.66% |

| SMILES | inhibition |
| --- | --- |
| O=C(Nc1ccccc1)Nc1nnc(COc2ccccc2F)s1 | -0.32% |
| CCOC(=O)c1c(NC(=O)C(C)Sc2c[nH]c3ccccc23)sc2c1CCC2 (configuration not stated) | 1.33% |
| CCOC(=O)C1(C)NC(c2ccco2)C2C(=O)N(c3ccccc3)C(=O)C21 (configuration not stated) | -2.99% |
| OC1CSc2nc3ccccc3n2C1 (configuration not stated) | 0.85% |
| Cc1c(C(=O)O)nnn1-c1nonc1N | 2.29% |
| O=C(Cc1ccccc1)n1nc(-c2ccccc2)nc1NCc1ccco1 | 75.1% (active) |
| COc1ccccc1-c1noc(CSc2nc(C)cc(=O)[nH]2)n1 | -11.8% |
| CC1=C(C)CC(C(=O)NNC(=O)c2ccccc2O)C(C(=O)O)C1 (configuration not stated) | -3.8% |
| O=C(c1cccc(S(=O)(=O)N2CCCC2)c1)N(Cc1ccco1)C1CCS(=O)(=O)C1 (configuration not stated) | -1.64% |
| CCN1CCN(CC(=O)c2cc(OC)c(OC)c(OC)c2)CC1 | 45.6% (active) |
| CCCC(=O)n1nc(-c2ccccc2)nc1N | 27.1% |
| C/C(=N\NC(=O)CSc1nc2ccccc2c(=O)n1-c1ccccc1C)c1cccs1 | 0.36% |
| CC(C)Cc1ccc(C(C)C(=N)N)cc1 (configuration not stated) | -0.2% |
| CCOC(=O)C1CCN(c2c(Nc3cc(C)cc(C)c3)c(=O)c2=O)CC1 | -1.29% |
| O=S(=O)(c1cccc(C(F)(F)F)c1)N1CCN(c2cnccn2)CC1 | 2.6% |
| CN1CCN(CCC(=O)N/N=C/C=C2\N(C)c3ccccc3C2(C)C)CC1 | -4.81% |
| Cc1ccc(S(=O)(=O)/N=C(\CN2CCOCC2)N2CCOCC2)cc1 | -16.3% |
| CCOC(=O)c1nnn2c3ccccc3c(=O)n(C)c12 | -5.13% |
| Cc1ccc2cc(C)c(N3CCC(C)CC3)nc2c1 | -2.54% |
| CSc1c(SCc2ccccc2)cnn(Cc2ccccc2)c1=O | 0.48% |
| CCCN1C(=O)C(Cc2nc3ccccc3c(=O)n2-c2ccccc2)c2cc(C)ccc21 (configuration not stated) | -0.44% |
| c1ccc(CN=C2Nc3ccccc3CS2)nc1 | -2.61% |
